Here are results for nine molecules from ChEMBL document CHEMBL4725414, “Identification, Structure-Activity Relationship, and Biological Characterization of 2,3,4,5-Tetrahydro-1H-pyrido[4,3-b]indoles as a Novel Class of CFTR Potentiators” (J Med Chem, 2020).

Activity calls are given as the source filed them.

In test [1] the test system is Cystic fibrosis transmembrane conductance regulator (Homo sapiens), P13569 [G551D]. Briefly: Potentiation of human CFTR G551D mutant expressed in rat FRT cells coexpressing HS-YFP assessed as increase in iodide influx at 20 uM pre-incubated for 15 to 30 mins in presence of forskolin by fluorescent method relative to forskolin alone. Conditions: time min 15-30. The format is cell-based. The procedure, abridged: (§1)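 HS-YFP iodide influx assay in FRT cells (F508del cells rescued 24 h at 32 °C; G551D cells not); 25 min with forskolin plus compound at fixed concentrations, then I⁻ injection (final 100 mM); quenching rate from linear fit of final 10 s of a 14 s reading; three concentrations tested on G551D cells; n = 9.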

For test [2] the test system is unchanged. Briefly: Potentiation of human CFTR G551D mutant expressed in rat FRT cells coexpressing HS-YFP assessed as increase in iodide influx at 1.56 to 50 uM pre-incubated for 15 to 30 mins in presence of forskolin by fluorescent method relative to forskolin alone. Format: cell-based. The following applies: filed as activator, dose microM 1.56-50, time min 15-30. The procedure, abridged:
(§2)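 Cells plated 50,000/well, assayed next day; F508del FRT cells first held 24 h at 32 °C to rescue trafficking. Washed in PBS, incubated 25 min with forskolin (20 μM) plus compound, then I⁻ solution injected (final 100 mM). YFP fluorescence (ex 500, em 535 nm) read for 14 s; initial slope from linear fit of final 10 s; dose–response, n = 9.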

Test [3] relates to Cystic fibrosis transmembrane conductance regulator (Homo sapiens), P13569 [F508del]. The test can be described thus: Potentiation of human CFTR F508 deletion mutant expressed in rat FRT cells coexpressing HS-YFP assessed as increase in iodide influx at […] to 10 uM pre-incubated for 15 to 30 mins in presence of forskolin by fluorescent method relative to forskolin alone. Format: cell-based. The following applies: filed as activator, dose microM 0.256-10, time min 15-30. In outline: as §2

The test system is the same in test [4]. Briefly: Potentiation of human CFTR F508 deletion mutant expressed in CFBE41o cells coexpressing HS-YFP assessed as increase in CFTR-dependent iodide influx at 0.256 to 10 uM pre-incubated for 15 to 30 mins in presence of forskolin by fluorescent method relative to forskolin alone. The following applies: filed as activator, dose microM 0.256-10, time min 15-30.

Test [5] has the same test system. Briefly: Potentiation of human CFTR F508 deletion mutant expressed in rat FRT cells coexpressing HS-YFP assessed as increase in iodide influx at 5 uM pre-incubated for 15 to 30 mins in presence of forskolin by fluorescent method relative to forskolin alone. The format is cell-based. The following applies: filed as activator, time min 15-30. The procedure, abridged: as §2

For test [6] the test system is unchanged. The test can be described thus: Potentiation of human CFTR F508 deletion mutant expressed in rat FRT cells coexpressing HS-YFP assessed as increase in iodide influx at 1 uM pre-incubated for 15 to 30 mins in presence of forskolin by fluorescent method relative to forskolin alone. The format is cell-based. Conditions: filed as activator, time min 15-30. In outline:
as §1

For test [7], the system named is Cystic fibrosis transmembrane conductance regulator (Homo sapiens), P13569 [G551D]. Briefly: Potentiation of human CFTR G551D mutant expressed in rat FRT cells coexpressing HS-YFP assessed as increase in iodide influx at 5 uM pre-incubated for 15 to 30 mins in presence of forskolin by fluorescent method relative to forskolin alone. The format is cell-based. The following applies: filed as activator, time min 15-30. The procedure, abridged:
as §1

The target in test [8] is T1, Cystic fibrosis transmembrane conductance regulator (Homo sapiens, UniProt P13569). The test can be described thus: Potentiation of CFTR in primary human bronchial epithelial cells assessed as stimulation of CFTR-mediated chloride current at 30 to […] uM in presence of CPT-cAMP by short-circuit current method. Conditions: filed as activator, dose microM 30-50. In outline:
(§3)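 Non-CF primary HBE cells on porous inserts, differentiated at air–liquid interface 2–3 weeks; Ussing chamber short-circuit current. Amiloride added to block ENaC; cells stimulated with submaximal CPT-cAMP, then increasing potentiator concentrations or potentiator then CPT-cAMP 5 μM and 100 μM; total CFTR current defined by CFTR inhibitor-172; n = 9 (three experiments × three replicates).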
Target sequence in this assay (P13569 whole entry, looked up): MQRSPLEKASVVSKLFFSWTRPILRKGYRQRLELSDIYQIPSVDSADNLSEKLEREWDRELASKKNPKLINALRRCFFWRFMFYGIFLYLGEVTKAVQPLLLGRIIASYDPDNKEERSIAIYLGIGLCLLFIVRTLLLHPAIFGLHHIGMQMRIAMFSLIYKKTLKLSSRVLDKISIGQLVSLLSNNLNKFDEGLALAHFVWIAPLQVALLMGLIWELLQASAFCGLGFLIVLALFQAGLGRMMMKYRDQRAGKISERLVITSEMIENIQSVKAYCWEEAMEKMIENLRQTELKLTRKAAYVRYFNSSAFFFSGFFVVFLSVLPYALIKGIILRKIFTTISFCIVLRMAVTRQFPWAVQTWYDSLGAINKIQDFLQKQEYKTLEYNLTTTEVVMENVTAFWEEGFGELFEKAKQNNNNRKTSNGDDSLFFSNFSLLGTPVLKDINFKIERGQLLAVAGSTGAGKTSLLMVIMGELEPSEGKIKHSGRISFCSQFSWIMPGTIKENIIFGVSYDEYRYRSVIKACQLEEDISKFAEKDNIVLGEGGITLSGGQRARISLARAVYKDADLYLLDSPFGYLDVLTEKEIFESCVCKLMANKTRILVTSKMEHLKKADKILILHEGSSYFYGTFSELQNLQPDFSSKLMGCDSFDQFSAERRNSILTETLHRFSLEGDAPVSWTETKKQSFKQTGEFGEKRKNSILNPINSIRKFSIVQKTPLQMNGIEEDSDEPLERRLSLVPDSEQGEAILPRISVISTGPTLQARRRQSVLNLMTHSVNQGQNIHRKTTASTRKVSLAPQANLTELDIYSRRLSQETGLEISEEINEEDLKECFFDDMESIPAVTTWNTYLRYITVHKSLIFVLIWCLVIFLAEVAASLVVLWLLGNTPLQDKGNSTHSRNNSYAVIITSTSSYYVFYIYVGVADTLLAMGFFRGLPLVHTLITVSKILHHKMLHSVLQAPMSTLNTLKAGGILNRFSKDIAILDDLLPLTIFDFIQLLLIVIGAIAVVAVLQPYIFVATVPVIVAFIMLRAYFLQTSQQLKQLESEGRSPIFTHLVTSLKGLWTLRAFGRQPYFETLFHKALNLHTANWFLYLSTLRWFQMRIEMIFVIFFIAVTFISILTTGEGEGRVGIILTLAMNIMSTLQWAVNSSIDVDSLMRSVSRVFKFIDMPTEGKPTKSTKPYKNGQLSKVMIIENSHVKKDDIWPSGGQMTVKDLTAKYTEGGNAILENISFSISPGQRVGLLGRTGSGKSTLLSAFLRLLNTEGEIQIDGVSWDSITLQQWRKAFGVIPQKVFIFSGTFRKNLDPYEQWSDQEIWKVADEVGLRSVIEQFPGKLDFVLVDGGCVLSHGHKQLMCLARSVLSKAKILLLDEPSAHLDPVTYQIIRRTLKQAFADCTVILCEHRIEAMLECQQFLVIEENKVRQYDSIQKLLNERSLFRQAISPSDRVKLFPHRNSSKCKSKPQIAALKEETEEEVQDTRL

Test [9] addresses T1, Cystic fibrosis transmembrane conductance regulator. The test can be described thus: Potentiation of CFTR in primary human bronchial epithelial cells assessed as stimulation of CFTR-mediated chloride current at 0.5 to 5 uM in presence of CPT-cAMP and CFTR inhibitor-172 by short-circuit current method. The following applies: dose microM 0.5-5. The procedure, abridged: as §3
Target sequence in this assay (P13569 whole entry, looked up): as above

The test system of test [10] is Cystic fibrosis transmembrane conductance regulator (Homo sapiens), P13569 [F508del]. The test can be described thus: Potentiation of human CFTR F508 deletion mutant expressed in rat FRT cells coexpressing HS-YFP assessed as increase in iodide influx pre-incubated for 15 to 30 mins in presence of forskolin by fluorescent method relative to forskolin alone. Format: cell-based. The following applies: time min 15-30. The procedure, abridged: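 Primary HTS: F508del-CFTR/HS-YFP FRT cells, rescued 24 h at 32 °C, were treated acutely (15–30 min) with single compound at 5 μM plus forskolin 10 μM, screened in duplicate. The HS-YFP quenching rate from iodide influx was expressed relative to forskolin-alone wells. Forskolin plus VX-770 1 μM served as positive control. The average of two rounds was scored, with hit threshold >185%.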

The target in test [11] is T1, Cystic fibrosis transmembrane conductance regulator. Briefly: Potentiation of human CFTR F508 deletion mutant expressed in rat FRT cells coexpressing HS-YFP assessed as increase in iodide influx pre-incubated for 15 to 30 mins in presence of forskolin by fluorescent method. Format: cell-based.
Target sequence in this assay (P13569 as listed by the source): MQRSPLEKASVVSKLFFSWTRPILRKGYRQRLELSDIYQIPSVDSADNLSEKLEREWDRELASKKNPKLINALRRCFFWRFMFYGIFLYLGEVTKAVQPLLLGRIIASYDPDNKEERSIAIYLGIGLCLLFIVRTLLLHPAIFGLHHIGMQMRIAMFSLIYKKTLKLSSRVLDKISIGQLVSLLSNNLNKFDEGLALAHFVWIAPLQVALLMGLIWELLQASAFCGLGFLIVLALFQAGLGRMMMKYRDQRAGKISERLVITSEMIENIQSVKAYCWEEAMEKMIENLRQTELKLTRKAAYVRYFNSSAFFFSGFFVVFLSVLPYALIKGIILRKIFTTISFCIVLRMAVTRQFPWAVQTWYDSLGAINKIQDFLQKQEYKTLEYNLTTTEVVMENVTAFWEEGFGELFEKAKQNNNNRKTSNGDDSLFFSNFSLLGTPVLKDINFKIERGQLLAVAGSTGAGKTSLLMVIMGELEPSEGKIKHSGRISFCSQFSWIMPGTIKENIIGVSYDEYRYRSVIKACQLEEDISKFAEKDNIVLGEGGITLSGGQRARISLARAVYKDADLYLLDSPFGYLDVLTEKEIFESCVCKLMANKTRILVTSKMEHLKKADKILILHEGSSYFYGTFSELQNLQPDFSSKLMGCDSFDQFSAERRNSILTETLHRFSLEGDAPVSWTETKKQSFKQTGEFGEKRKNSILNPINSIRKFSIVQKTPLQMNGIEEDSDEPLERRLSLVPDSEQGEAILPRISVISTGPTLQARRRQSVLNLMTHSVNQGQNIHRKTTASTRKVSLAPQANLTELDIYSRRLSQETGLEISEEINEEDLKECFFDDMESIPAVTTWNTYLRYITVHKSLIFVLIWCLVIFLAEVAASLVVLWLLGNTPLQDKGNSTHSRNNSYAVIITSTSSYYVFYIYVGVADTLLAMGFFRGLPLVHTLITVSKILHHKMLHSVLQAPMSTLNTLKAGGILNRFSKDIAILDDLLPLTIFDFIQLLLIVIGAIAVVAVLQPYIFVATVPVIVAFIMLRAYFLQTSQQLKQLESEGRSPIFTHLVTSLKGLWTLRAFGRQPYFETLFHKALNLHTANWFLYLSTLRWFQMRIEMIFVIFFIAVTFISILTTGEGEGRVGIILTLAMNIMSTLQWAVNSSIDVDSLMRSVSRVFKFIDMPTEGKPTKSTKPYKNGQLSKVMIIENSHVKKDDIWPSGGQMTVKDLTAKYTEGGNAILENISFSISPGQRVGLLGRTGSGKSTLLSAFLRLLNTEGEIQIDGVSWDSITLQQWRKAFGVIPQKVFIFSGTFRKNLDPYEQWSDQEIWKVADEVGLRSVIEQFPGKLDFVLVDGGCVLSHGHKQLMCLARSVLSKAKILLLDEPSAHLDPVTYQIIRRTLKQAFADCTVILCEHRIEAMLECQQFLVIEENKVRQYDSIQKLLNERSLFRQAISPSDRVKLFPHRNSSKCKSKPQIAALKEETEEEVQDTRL
In test [12] the test system is Cystic fibrosis transmembrane conductance regulator (Homo sapiens), P13569 [F508del]. Briefly: Effect on processing/trafficking of CFTR F508 deletion mutant in primary HBE cells from F508del/F508del CF patient at 0.5 uM incubated for 24 hrs in presence of CFTR corrector ARN23765 by TEER/PD assay. Format: cell-based. In outline:
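Differentiated F508del/F508del primary bronchial epithelia grown at air–liquid interface 2–3 weeks; treated 24 h at 37 °C, 5% CO2 in culture medium with vehicle, corrector ARN23765 (10 nM) alone, or ARN23765 plus test compound (0.5 μM); TEER and PD measured, equivalent short-circuit current calculated; n = 9 (three experiments × three biological replicates).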

In test [13] the target is T1, Cystic fibrosis transmembrane conductance regulator. Briefly: Potentiation of CFTR in primary human bronchial epithelial cells assessed as stimulation of CFTR-mediated chloride current at 100 uM in presence of CPT-cAMP by short-circuit current method. Conditions: dose 1.0 µM, in the assay text read “at 1 uM” for “at 100 uM”. The procedure, abridged:
as §3
Target sequence in this assay (P13569 whole entry, looked up): as the sequence (P13569 whole entry, looked up) above

Chain of Cystic fibrosis transmembrane conductance regulator (Homo sapiens), P13569 [G551D] (P13569 whole entry G551D): as the sequence (P13569 whole entry, looked up) above, with G551D counted along it
Chain of Cystic fibrosis transmembrane conductance regulator (Homo sapiens), P13569 [F508del] (P13569 as listed by the source): as the sequence (P13569 as listed by the source) above

Turning to `COc1cc(F)c2[nH]c3c(c2c1)CN(C(=O)c1cc(C(F)(F)F)[nH]n1)CC3`, the outcome in test [1] (filed as activator) was Active.
Consider `CN(C)c1ccc2cc(C(=O)N3CCc4[nH]c5ccccc5c4C3)[nH]c2c1`, for which the outcome in test [2], in test [3] and in [5] was Active. Besides, the Activity entry in test [4] is “Dose-dependent effect”.
On to `CC(C)(C)c1cc(C(C)(C)C)c(NC(=O)c2c[nH]c3ccccc3c2=O)cc1O`, for which the outcome in test [6], in test [1] (filed as activator) and in test [7] was Active.
Regarding `COc1ccc2[nH]c3c(c2c1)CN(C(=O)c1cc(C(F)(F)F)[nH]n1)CC3`, the outcome in test [8], in test [2], in test [3] and in test [5] was Active. Besides, the outcome in test [9] and in [1] was inactive. Moreover, the Activity result in [4] was “Dose-dependent effect”.
For `O=C(c1cc(C(F)(F)F)[nH]n1)N1CCc2[nH]c3c(F)cccc3c2C1`, in test [1] (filed as activator), the outcome was Active.
`Cc1ccc(F)c2[nH]c3c(c12)[C@H]1CC[C@@H](C3)N1C(=O)c1cc(C(F)(F)F)[nH]n1`: the Emax entry in [10] is “inactive”. The EC50 entry in test [11] is on record as “Not Active”.
In the case of `Cc1ccc(F)c2[nH]c3c(c12)CN(C(=O)c1cc(C(F)(F)F)[nH]n1)CC3`, in [1] (filed as activator), the result was Active.
As for `Cc1ccc(F)c2[nH]c3c(c12)CN(C(=O)c1cc(C(F)(F)F)[nH]n1)[C@H](C)C3`, the result in test [12] was inactive. The fold change (FC) in [13] was more than 2. In addition, the outcome in test [1] (filed as activator) was Active.
For the molecule `O=C(c1cnn(-c2ccccc2)c1)N1CCc2[nH]c3ccccc3c2C1`, the result in [2], in [3] and in test [5] was Active. Moreover, the Activity result in test [4] was “Dose-dependent effect”.
